# Measurements reported in ChEMBL document CHEMBL5724801, “EUbOPEN Chemogenomics Library - Multiplex” (2024).
# Several values for one entry are separate records, joined by “and”; a condition that tells them apart may be missing. Equal values may be shown once.
# Tested on: HEK-293T
# Test: Multiplex assay against HEK293T
# Assay type: toxicity, cell-based
# Conditions: human
# In short: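 Cells stained live at seeding with Hoechst33342, BioTracker Green Microtubule Cytoskeleton Dye, MitoTracker Red and Annexin V Alexa Fluor 680 were imaged on a CQ1 microscope at 37°C and 5% CO2 after compound addition. Their classification by CellPathfinder machine-learning gating ran from Hoechst high-intensity objects versus normal cells, to healthy, pyknosed or fragmented nuclei among normal cells, to mitotic or apoptotic among pyknosed cells. Tubulin, mitochondrial-mass and membrane-permeability phenotypes are per cents of healthy-nucleus cells.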
# [1] = 12 h, 1 µM, compound concentration 1 uM
# [2] = 12 h, 10 µM, compound concentration 10 uM
# [3] = 24 h, 1 µM, compound concentration 1 uM
# [4] = 24 h, 10 µM, compound concentration 10 uM
# [5] = 48 h, 1 µM, compound concentration 1 uM
# [6] = 48 h, 10 µM, compound concentration 10 uM
smiles,measurement,setting,value
CN1CCN(c2ccc(Nc3c4ccccc4nc4ccccc34)cc2)CC1.Cl.Cl.O,Population Apoptotic (%),[1],42% and 55%
same,Population Fragmented Nuclei (%),[1],7% and 4%
same,Population Healthy Nuclei (%),[1],81% and 90%
same,Population Hoechst High Intensity Objects (%),[1],3% and 1%
same,Population Membrane Permeable-Phenotype (%),[1],0%
same,Population Mitochondria Different-Phenotype (%),[1],50% and 59%
same,Population Mitotic Cells (%),[1],57% and 45%
same,Population Normal (%),[1],96% and 98%
same,Population Pyknosed Nuclei (%),[1],11% and 5%
same,Population Tubulin-Different-Phenotype (%),[1],28% and 20%
same,Total Cell Count,[1],411 and 364
same,Population Apoptotic (%),[2],100%
same,Population Fragmented Nuclei (%),[2],24% and 40%
same,Population Healthy Nuclei (%),[2],74% and 58%
same,Population Hoechst High Intensity Objects (%),[2],1% and 0%
same,Population Membrane Permeable-Phenotype (%),[2],0%
same,Population Mitochondria Different-Phenotype (%),[2],99% and 100%
same,Population Mitotic Cells (%),[2],0%
same,Population Normal (%),[2],98% and 99%
same,Population Pyknosed Nuclei (%),[2],1%
same,Population Tubulin-Different-Phenotype (%),[2],97% and 92%
same,Total Cell Count,[2],234 and 194
same,Population Apoptotic (%),[3],42% and 46%
same,Population Fragmented Nuclei (%),[3],9%
same,Population Healthy Nuclei (%),[3],84% and 86%
same,Population Hoechst High Intensity Objects (%),[3],2% and 0%
same,Population Membrane Permeable-Phenotype (%),[3],0%
same,Population Mitochondria Different-Phenotype (%),[3],40% and 44%
same,Population Mitotic Cells (%),[3],57% and 53%
same,Population Normal (%),[3],97% and 99%
same,Population Pyknosed Nuclei (%),[3],5% and 4%
same,Population Tubulin-Different-Phenotype (%),[3],14% and 12%
same,Total Cell Count,[3],455 and 362
same,Population Apoptotic (%),[4],100%
same,Population Fragmented Nuclei (%),[4],28% and 45%
same,Population Healthy Nuclei (%),[4],69% and 53%
same,Population Hoechst High Intensity Objects (%),[4],2% and 0%
same,Population Membrane Permeable-Phenotype (%),[4],0%
same,Population Mitochondria Different-Phenotype (%),[4],100%
same,Population Mitotic Cells (%),[4],0%
same,Population Normal (%),[4],97% and 99%
same,Population Pyknosed Nuclei (%),[4],2% and 0%
same,Population Tubulin-Different-Phenotype (%),[4],92% and 91%
same,Total Cell Count,[4],247 and 206
same,Population Apoptotic (%),[5],45% and 60%
same,Population Fragmented Nuclei (%),[5],11% and 10%
same,Population Healthy Nuclei (%),[5],82% and 85%
same,Population Hoechst High Intensity Objects (%),[5],3% and 1%
same,Population Membrane Permeable-Phenotype (%),[5],0%
same,Population Mitochondria Different-Phenotype (%),[5],30% and 36%
same,Population Mitotic Cells (%),[5],54% and 40%
same,Population Normal (%),[5],96% and 98%
same,Population Pyknosed Nuclei (%),[5],6% and 3%
same,Population Tubulin-Different-Phenotype (%),[5],16% and 12%
same,Total Cell Count,[5],581 and 411
same,Population Apoptotic (%),[6],100% and 66%
same,Population Fragmented Nuclei (%),[6],34% and 52%
same,Population Healthy Nuclei (%),[6],56% and 46%
same,Population Hoechst High Intensity Objects (%),[6],11% and 5%
same,Population Membrane Permeable-Phenotype (%),[6],0%
same,Population Mitochondria Different-Phenotype (%),[6],100% and 99%
same,Population Normal (%),[6],88% and 94%
same,Population Pyknosed Nuclei (%),[6],9% and 1%
same,Population Tubulin-Different-Phenotype (%),[6],88% and 89%
same,Total Cell Count,[6],318 and 272
O=C(NCCN1CCC(n2c(=O)[nH]c3cc(Cl)ccc32)CC1)c1ccc(F)cc1 [HALOPEMIDE],Population Apoptotic (%),[1],46% and 43%
same,Population Fragmented Nuclei (%),[1],5%
same,Population Healthy Nuclei (%),[1],81% and 79%
same,Population Hoechst High Intensity Objects (%),[1],7% and 10%
same,Population Membrane Permeable-Phenotype (%),[1],0%
same,Population Mitochondria Different-Phenotype (%),[1],54% and 62%
same,Population Mitotic Cells (%),[1],53% and 56%
same,Population Normal (%),[1],92% and 89%
same,Population Pyknosed Nuclei (%),[1],13% and 15%
same,Population Tubulin-Different-Phenotype (%),[1],42% and 29%
same,Total Cell Count,[1],334 and 373
same,Population Apoptotic (%),[2],39% and 65%
same,Population Fragmented Nuclei (%),[2],5% and 6%
same,Population Healthy Nuclei (%),[2],74% and 72%
same,Population Hoechst High Intensity Objects (%),[2],14% and 13%
same,Population Membrane Permeable-Phenotype (%),[2],0% and 1%
same,Population Mitochondria Different-Phenotype (%),[2],76% and 84%
same,Population Mitotic Cells (%),[2],60% and 34%
same,Population Normal (%),[2],85% and 86%
same,Population Pyknosed Nuclei (%),[2],20% and 21%
same,Population Tubulin-Different-Phenotype (%),[2],68% and 59%
same,Total Cell Count,[2],460 and 319
same,Population Apoptotic (%),[3],40%
same,Population Fragmented Nuclei (%),[3],7% and 9%
same,Population Healthy Nuclei (%),[3],79%
same,Population Hoechst High Intensity Objects (%),[3],3% and 6%
same,Population Membrane Permeable-Phenotype (%),[3],1% and 0%
same,Population Mitochondria Different-Phenotype (%),[3],35% and 37%
same,Population Mitotic Cells (%),[3],59%
same,Population Normal (%),[3],96% and 93%
same,Population Pyknosed Nuclei (%),[3],12% and 11%
same,Population Tubulin-Different-Phenotype (%),[3],24% and 21%
same,Total Cell Count,[3],471 and 508
same,Population Apoptotic (%),[4],27% and 64%
same,Population Fragmented Nuclei (%),[4],8% and 9%
same,Population Healthy Nuclei (%),[4],72% and 70%
same,Population Hoechst High Intensity Objects (%),[4],8%
same,Population Membrane Permeable-Phenotype (%),[4],1% and 0%
same,Population Mitochondria Different-Phenotype (%),[4],63% and 78%
same,Population Mitotic Cells (%),[4],72% and 35%
same,Population Normal (%),[4],91%
same,Population Pyknosed Nuclei (%),[4],19% and 20%
same,Population Tubulin-Different-Phenotype (%),[4],64% and 62%
same,Total Cell Count,[4],580 and 361
same,Population Apoptotic (%),[5],30% and 28%
same,Population Fragmented Nuclei (%),[5],13%
same,Population Healthy Nuclei (%),[5],79%
same,Population Hoechst High Intensity Objects (%),[5],1% and 3%
same,Population Membrane Permeable-Phenotype (%),[5],1% and 0%
same,Population Mitochondria Different-Phenotype (%),[5],21%
same,Population Mitotic Cells (%),[5],69% and 71%
same,Population Normal (%),[5],98% and 96%
same,Population Pyknosed Nuclei (%),[5],6% and 7%
same,Population Tubulin-Different-Phenotype (%),[5],16% and 10%
same,Total Cell Count,[5],841 and 675
same,Population Apoptotic (%),[6],37% and 60%
same,Population Fragmented Nuclei (%),[6],14%
same,Population Healthy Nuclei (%),[6],72% and 74%
same,Population Hoechst High Intensity Objects (%),[6],8% and 6%
same,Population Membrane Permeable-Phenotype (%),[6],1%
same,Population Mitochondria Different-Phenotype (%),[6],57% and 64%
same,Population Mitotic Cells (%),[6],62% and 40%
same,Population Normal (%),[6],91% and 93%
same,Population Pyknosed Nuclei (%),[6],12% and 11%
same,Population Tubulin-Different-Phenotype (%),[6],55%
same,Total Cell Count,[6],706 and 531
Cc1cccc(F)c1C(=O)Nc1cnc(-c2cc3c(cc2Cl)OC(F)(F)O3)cn1 [ZEGOCRACTIN],Population Apoptotic (%),[1],12.35% and 6.45%
same,Population Healthy Nuclei (%),[1],42.98% and 15.89%
same,Population Hoechst High Intensity Objects (%),[1],0.27% and 0%
same,Population Membrane Permeable-Phenotype (%),[1],0% and 4.17%
same,Population Mitochondria Different-Phenotype (%),[1],33.33% and 20.83%
same,Population Mitotic Cells (%),[1],87.65% and 93.55%
same,Population Normal (%),[1],99.73% and 100%
same,Population Pyknosed Nuclei (%),[1],44.63% and 82.12%
same,Total Cell Count,[1],364 and 151
same,Population Apoptotic (%),[2],18.42% and 16.15%
same,Population Fragmented Nuclei (%),[2],2.44% and 4.03%
same,Population Healthy Nuclei (%),[2],23.41% and 8.72%
same,Population Hoechst High Intensity Objects (%),[2],2.38% and 0%
same,Population Membrane Permeable-Phenotype (%),[2],0% and 7.69%
same,Population Mitochondria Different-Phenotype (%),[2],22.92% and 30.77%
same,Population Mitotic Cells (%),[2],81.58% and 83.85%
same,Population Normal (%),[2],97.62% and 100%
same,Population Pyknosed Nuclei (%),[2],74.15% and 87.25%
same,Population Tubulin-Different-Phenotype (%),[2],37.5% and 23.08%
same,Total Cell Count,[2],210 and 149
same,Population Apoptotic (%),[3],23.62% and 14.53%
same,Population Fragmented Nuclei (%),[3],12.53% and 3.66%
same,Population Healthy Nuclei (%),[3],61.82% and 25%
same,Population Hoechst High Intensity Objects (%),[3],0.4% and 0%
same,Population Membrane Permeable-Phenotype (%),[3],2.29% and 0%
same,Population Mitochondria Different-Phenotype (%),[3],10.78% and 21.95%
same,Population Mitotic Cells (%),[3],76.38% and 85.47%
same,Population Normal (%),[3],99.6% and 100%
same,Population Pyknosed Nuclei (%),[3],25.66% and 71.34%
same,Population Tubulin-Different-Phenotype (%),[3],10.78% and 17.07%
same,Population Apoptotic (%),[4],34.16% and 33.09%
same,Population Fragmented Nuclei (%),[4],0.76% and 3.75%
same,Population Hoechst High Intensity Objects (%),[4],0.75% and 0%
same,Population Membrane Permeable-Phenotype (%),[4],0%
same,Population Mitochondria Different-Phenotype (%),[4],52.48% and 27.78%
same,Population Mitotic Cells (%),[4],65.84% and 66.91%
same,Population Normal (%),[4],99.25% and 100%
same,Population Pyknosed Nuclei (%),[4],60.98% and 85%
same,Total Cell Count,[4],266 and 160
same,Population Apoptotic (%),[5],9.86% and 16.85%
same,Population Fragmented Nuclei (%),[5],5.17% and 0.94%
same,Population Healthy Nuclei (%),[5],80.45% and 57.08%
same,Population Hoechst High Intensity Objects (%),[5],0% and 0.47%
same,Population Membrane Permeable-Phenotype (%),[5],4.53% and 2.48%
same,Population Mitochondria Different-Phenotype (%),[5],22.67% and 22.31%
same,Population Mitotic Cells (%),[5],90.14% and 83.15%
same,Population Normal (%),[5],100% and 99.53%
same,Population Pyknosed Nuclei (%),[5],14.39% and 41.98%
same,Population Apoptotic (%),[6],30.82% and 29%
same,Population Fragmented Nuclei (%),[6],1.98% and 3.11%
same,Population Healthy Nuclei (%),[6],61.88% and 34.78%
same,Population Hoechst High Intensity Objects (%),[6],0.49% and 2.42%
same,Population Membrane Permeable-Phenotype (%),[6],2% and 0%
same,Population Mitochondria Different-Phenotype (%),[6],76.4% and 44.64%
same,Population Mitotic Cells (%),[6],69.18% and 71%
same,Population Normal (%),[6],99.51% and 97.58%
same,Population Pyknosed Nuclei (%),[6],36.14% and 62.11%
same,Total Cell Count,[6],406 and 165
